Compound activity: PubChem, Broad Institute
T cruzi growth-1: T. cruzi proliferation inhibition; inhibition, % at 8.34 µM; T. cruzi beta-gal in NIH3T3, GalScreen luminescence, 90 h; AID 624255; hit rate 5.9% among 77,000;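 active = mean inhibition above about 93%, with at least 55% of replicates each passing it, limit read from the data, passing the limit was not always enough; inconclusive = only one of those two conditions holds; inactive = neither condition holds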
Pf Dd2 inh: P. falciparum Dd2 growth inhibition; SYBR Green, 72 h; hits give low values; activity change, % at 10 µM; hit rate 2.3% among 94,000; in the data active = activity change below about -80%; inconclusive = no clear call, values can overlap the other calls
IDH1 R132H inh: IDH1 R132H (human) inhibition | O75874 | IDH1 R132H reductase, diaphorase/resazurin fluorescence, 60 min | inhibition, % at 10 µM | hit rate 0.18% among 70,000 | AID 624101; in the data active = inhibition above about 34%; inconclusive = no clear call, values can overlap the other calls; inactive = below about 11%
GASC1 inh: blocks human GASC-1 (KDM4C) demethylase activity | Q9H3R0 | GST-KDM4C 2-372, H3K9me3 peptide, LANCE TR-FRET | inhibition, % at 12.5 µM | hit rate 0.15% among 96,000;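 active = mean replicate inhibition above about 25%, with at least 55% of replicates also reaching it, limit read from the data, passing the limit was not always enough; inconclusive = only one of those two conditions met; inactive = neither condition met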
Target sequence (Q9H3R0 2-372 limits assumed): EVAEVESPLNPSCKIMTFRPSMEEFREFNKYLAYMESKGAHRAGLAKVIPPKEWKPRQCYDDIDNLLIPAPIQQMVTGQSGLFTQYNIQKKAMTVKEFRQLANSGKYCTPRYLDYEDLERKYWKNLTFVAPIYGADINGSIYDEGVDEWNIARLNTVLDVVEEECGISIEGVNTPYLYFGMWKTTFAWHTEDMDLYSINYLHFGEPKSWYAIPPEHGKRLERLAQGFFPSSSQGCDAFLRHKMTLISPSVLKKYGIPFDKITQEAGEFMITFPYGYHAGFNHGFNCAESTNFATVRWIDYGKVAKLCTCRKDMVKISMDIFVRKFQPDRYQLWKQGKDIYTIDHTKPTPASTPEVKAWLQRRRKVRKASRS
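System – N-terminal GST-fused human GASC-1 (KDM4C) fragment, residues 2-372 · Input – enzyme final amount 10 nM · Technique – LANCE TR-FRET, Eu antibody, ULight-streptavidin, EDTA, ex 340 nm, em 618/671 nm · Medium – HEPES buffer, pH 7.5, plus ascorbate · Incubation – enzyme reaction 30 min, then detection 60 min, both room temperature · Reagent – H3K9me3 peptide with Fe(II)/2OG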
T cruzi growth-2: inhibitors of T. cruzi proliferation; shares compounds with T cruzi growth-1; T. cruzi beta-gal in NIH3T3, GalScreen luminescence, 90 h; inhibition, % at 8.35 µM; hit rate 72% among 5,600; AID 651739;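 active = mean replicate inhibition above about 95% and at least 55% of replicates individually reaching it, limit read from the data; inconclusive = only one of the two criteria is met; inactive = neither criterion is met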
T cruzi growth-3: Trypanosoma cruzi proliferation inhibition. shares compounds with T cruzi growth-1. T. cruzi beta-gal in NIH3T3, GalScreen luminescence, 90 h. inhibition, % at 2.09 µM. hit rate 21% among 5,600. AID 651740;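 active = mean inhibition above about 95%, with at least 55% of replicates also reaching it, limit read from the data; inconclusive = meets just one of the two conditions; inactive = meets neither condition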
3T3 cytotox: kills mouse NIH/3T3 fibroblasts | shares compounds with T cruzi growth-1 | NIH/3T3 viability, CellTiter-Glo ATP luminescence, 90 h | cytotoxicity (signal decrease), % at 8.35 µM | hit rate 14% among 5,600 | AID 651742;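 active = mean signal decrease across replicates above about 35% based on untreated-well scatter, with enough replicates individually passing, limit read from the data; inconclusive = no rule stated though some were filed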
NIH3T3 tox 2: NIH/3T3 (mouse) viability loss; shares compounds with T cruzi growth-1; NIH/3T3 viability, CellTiter-Glo ATP luminescence, 90 h; inhibition, % at 24.9 µM; hit rate 56% among 5,600;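 active = mean loss of cell viability signal at or above a set limit, and enough replicates individually reaching it; inconclusive = meets only the mean limit or only the replicate share; inactive = meets neither condition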
A number is an active result; . = inactive; ? = inconclusive; / = no result given. Hits are enriched below; roughly 5.8% of the tested compounds scored in any of these assays.

SMILES	T cruzi growth-1	Pf Dd2 inh	IDH1 R132H inh	GASC1 inh	T cruzi growth-2	T cruzi growth-3	3T3 cytotox	NIH3T3 tox 2
Cc1noc(C)c1S(=O)(=O)Nc1ccc2c(c1)CC(=O)N([C@H](C)CO)C[C@H](C)[C@@H](CN(C)Cc1ccc(Cl)c(Cl)c1)O2	100	.	.	.	106	.	.	104
CC(C)C#Cc1ccc([C@H]2[C@H](CO)N3CCCCN(C(=O)c4ccc5c(c4)OCO5)C[C@@H]23)cc1	.	.	/	.	/	/	/	/
COc1ccc(NC(=O)N(C)C[C@@H]2Oc3cc(-c4ccc(C)cc4)ccc3S(=O)(=O)N([C@@H](C)CO)C[C@@H]2C)cc1	103.7	-87.4	.	.	114.6	.	?	42.5
O=C(Nc1ccc(F)cc1)N1C[C@H]2[C@@H](c3ccccc31)[C@@H](CO)N2Cc1ccccc1Cl	?	.	/	.	101	.	.	.
C[C@H](CO)N1C[C@H](C)[C@H](CN(C)Cc2ccc(C(=O)Nc3ccccc3N)cc2)Oc2c(NC(=O)Nc3cccc4ccccc34)cccc2C1=O	/	?	.	.	/	/	/	/
O=C(CN1CCOCC1)N1CCCCN2[C@@H](CO)[C@@H](c3ccc(C#Cc4ccccc4F)cc3)[C@@H]2C1	107.1	.	/	.	98.3	.	?	100.5
C[C@@H]1CCCCO[C@@H](CN(C)C(=O)Nc2ccc(F)cc2)[C@@H](C)CN([C@H](C)CO)C(=O)c2cc(NC(=O)Nc3ccc(C(F)(F)F)cc3)ccc2O1	.	.	/	.	/	/	/	/
COc1cccc(NC(=O)N(C)C[C@H]2Oc3cc(C#Cc4ccncc4)ccc3S(=O)(=O)N([C@H](C)CO)C[C@H]2C)c1	.	.	.	.	/	/	/	/
COc1ccc(-c2ccc3c(c2)[C@@H]2[C@@H](CCN2C(=O)c2ccc4c(c2)OCO4)[C@@H](CO)N3C)cc1	100	.	/	.	105	100	.	.
O=C(C[C@@H]1CC[C@H]2[C@@H](COC[C@@H](O)CN2Cc2ccc(Oc3ccccc3)cc2)O1)Nc1nccs1	117	.	/	.	101	.	.	97
C[C@H]1CCCCO[C@H](CN(C)C(=O)Nc2cccc3ccccc23)[C@@H](C)CN([C@@H](C)CO)C(=O)c2cc(NC(=O)Nc3ccc(F)cc3)ccc2O1	.	.	/	.	/	/	/	/
C[C@@H]1CCCCO[C@H](CN(C)CC2CCCCC2)[C@H](C)CN([C@H](C)CO)C(=O)c2cc(NC(=O)Nc3ccccc3)ccc2O1	?	?	/	.	102	.	.	105
C[C@H]1CN([C@@H](C)CO)C(=O)c2cc(C#Cc3cccc(F)c3)cnc2O[C@@H]1CN(C)C(=O)C1CCCCC1	114	-89	/	.	113	.	.	76
C[C@H](CO)N1C[C@H](C)[C@H](CN(C)S(=O)(=O)c2ccccc2F)Oc2ncc(C#Cc3ccncc3)cc2C1=O	.	.	/	.	/	/	/	/
COCC(=O)N1CCCCN2[C@H](C1)[C@@H](c1ccc(C#Cc3ccccc3)cc1)[C@@H]2CO	.	.	/	.	/	/	/	/
COc1ccc(S(=O)(=O)N2CC[C@@H]3[C@H]2c2cc(-c4ccccc4F)ccc2N(C)[C@H]3CO)cc1	.	.	/	.	/	/	/	/
Cc1ccccc1-c1ccc([C@H]2[C@H]3CN(C(=O)Nc4ccccc4)CCCCN3[C@H]2CO)cc1	118.0	.	/	.	112.3	.	.	34.0
O=C(CCN1C(=O)c2ccccc2S1(=O)=O)Nc1cccc(Cl)c1Cl	/	/	.	/	/	/	/	/
CCS(=O)(=O)Nc1ccc2c(c1)C(=O)N(C)C[C@H](OC)[C@H](C)CN(C(=O)CN(C)C)[C@@H](C)CO2	.	.	.	.	/	/	/	/
CN1C(=O)c2cc(NC(=O)C3CCOCC3)ccc2OC[C@@H]2O[C@@H](CC(=O)NCC3CC3)CC[C@H]21	.	.	/	.	/	/	/	/
C[C@@H]1CN([C@H](C)CO)S(=O)(=O)c2ccc(/C=C/c3ccccc3)cc2O[C@H]1CN(C)C(=O)Nc1ccc(F)cc1	125.5	-81.7	.	.	108.7	.	44.5	89.4
C[C@@H]1CN([C@@H](C)CO)S(=O)(=O)c2ccc(-c3ccccc3)cc2O[C@H]1CN(C)Cc1ccncc1	?	.	.	.	/	/	/	/
O=C(Nc1cccc(F)c1)N1CCCCN2[C@H](CO)[C@@H](c3ccc(-c4ccncc4)cc3)[C@@H]2C1	103	.	/	.	113	.	36	31
C[C@@H]1CCCCO[C@@H](CN(C)C(=O)Nc2ccc3c(c2)OCO3)[C@@H](C)CN([C@H](C)CO)C(=O)c2cc(NC(=O)CCCN(C)C)ccc2O1	111	.	/	.	?	.	.	.
C[C@@H]1CCCCO[C@@H](CN(C)C(=O)Nc2cccc3ccccc23)[C@H](C)CN([C@H](C)CO)C(=O)c2cc(NC(=O)Nc3ccc(F)cc3)ccc2O1	96	.	.	.	102	109	.	.
SMILES	T cruzi growth-1	Pf Dd2 inh	IDH1 R132H inh	GASC1 inh	T cruzi growth-2	T cruzi growth-3	3T3 cytotox	NIH3T3 tox 2
O=C(C[C@@H]1C[C@@H]2c3cc(NS(=O)(=O)c4ccccc4)ccc3O[C@@H]2[C@H](CO)O1)N1CCCCC1	104	.	.	.	.	.	.	.
COc1cccc(S(=O)(=O)N2CCCCN3[C@H](C2)[C@H](c2ccc(-c4cccnc4)cc2)[C@@H]3CO)c1	105	.	/	.	103	.	.	.
COc1ccc(C#Cc2ccc([C@@H]3[C@H](CO)N4CCCCN(C)C[C@@H]34)cc2)cc1	.	.	/	.	/	/	/	/
C[C@H]1CN([C@@H](C)CO)S(=O)(=O)c2ccc(C#Cc3cccc(F)c3)cc2O[C@@H]1CN(C)S(=O)(=O)c1ccccc1F	104.1	.	.	.	103.9	102.7	.	60.0
O=C(Nc1cccc(Cl)c1)N[C@@H]1CC[C@@H](CCn2cc(Cc3ccccc3)nn2)O[C@@H]1CO	?	.	.	.	98	.	.	33
c1cc(-c2ccc(C3[C@@H]4CN(Cc5nccs5)C[C@H]3N4)cc2)ccn1 (stereo partly specified)	/	.	/	.	/	/	/	/
C[C@@H]1CN([C@@H](C)CO)S(=O)(=O)c2ccc(C#CCN(C)C)cc2O[C@@H]1CN(C)Cc1ccccn1	?	.	.	.	.	.	.	28
O=C([C@@H]1[C@@H](CO)[C@@H]2Cn3c(cccc3=O)[C@@H]2N1Cc1ccccn1)N1CCC(Cc2ccccc2)CC1	/	.	/	.	/	/	/	/
O=C(c1cccnc1)N1CC(=O)N2[C@H](C1)[C@H](c1ccc(/C=C/c3ccccc3)cc1)[C@@H]2CO	/	.	/	.	/	/	/	/
C[C@@H]1CN([C@H](C)CO)C(=O)c2cc(C#CCc3ccccc3)cnc2O[C@@H]1CN(C)CC1CC1	.	-81	.	.	/	/	/	/
COc1ccc(C#Cc2ccc3c(c2)O[C@H](CN(C)C(=O)NC2CCCCC2)[C@@H](C)CN([C@@H](C)CO)S3(=O)=O)cc1	?	.	.	.	108.8	107.4	.	64.3
